The species named for experiment [1] is Mus musculus. Briefly: Adjuvant activity in immunized C57BL/6 mouse assessed as increase in IL-17 production in spelnocytes at 0.3 umol treated with ovalbumin for 7 days followed by stimulation with OVA for 7 days and restimulation with OVA measured 24 to 48 hrs post OVA challenge. In kind it is functional, cell-based. Put shortly:
(§1)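 C57BL/6 mice (8–12 wk) given s.c. oil-in-water emulsion (mineral oil/Tween-80/PBS 9:1:90) holding OVA 200 μg ± adjuvant 0.3 μmol; controls were OVA alone or no OVA. Footpad challenge with OVA 100 μg on day 7, spleens taken day 14. Splenocytes restimulated with OVA 10, 30 or 100 μg/mL. Cell number read at 450 nm after 3 h with a count reagent; IFN-γ and IL-17 measured by ELISA.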

The target of experiment [2] is T1, C-type lectin domain family 4 member E (Mus musculus) (UniProt Q9R0Q8).
T1 sequence (whole entry): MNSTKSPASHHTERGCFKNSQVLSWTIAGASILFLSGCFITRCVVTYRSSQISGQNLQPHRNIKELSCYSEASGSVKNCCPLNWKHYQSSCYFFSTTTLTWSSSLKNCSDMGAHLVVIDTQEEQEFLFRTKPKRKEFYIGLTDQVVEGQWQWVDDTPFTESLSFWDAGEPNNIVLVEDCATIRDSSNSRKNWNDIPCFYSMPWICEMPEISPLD
Briefly: Agonist activity at mincle in wild type C57BL/6 mouse GM-CSF derived BMDM assessed as increase in IL-1beta release at 0.1 to 1 nmol after 24 hrs by sandwich ELISA. Put shortly:
(§2)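 Wild-type or Mincle−/− C57BL/6 bone marrow was cultured 8 days with GM-CSF 50 ng/mL in complete RPMI. Macrophages were detached with Acutase and seeded on ligand-coated plates (0.1 or 1 nmol/well); LPS 100 ng/mL was used as comparator. Supernatant was taken at 24 h and TNF, IL-6, IL-1β and MIP-2 measured by sandwich ELISA. Representative of three experiments in triplicate (±SD).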

The target of experiment [3] is T1, C-type lectin domain family 4 member E (Mus musculus). Briefly: Agonist activity at mincle in wild type C57BL/6 mouse GM-CSF derived BMDM assessed as increase in IL-6 release at 0.1 to 1 nmol after 24 hrs by sandwich ELISA. Put shortly:
as §2

Experiment [4] has as its system BMDM. Briefly: Immunostimulatory activity in mincle-/- C57BL/6 mouse GM-CSF derived BMDM assessed as increase in TNF release at […] after 24 hrs by sandwich ELISA method. Type of experiment: functional, cell-based. A digest of the protocol: as §2
(In an ELISA, binding on a coated surface is turned into a signal by an enzyme label.)

The subject of another experiment is Th1. Briefly: Immunostimulatory activity in OT-2 TCR transgenic mouse CD4+ Th1 cells co-cultured with C57BL/6 mouse BMDM assessed as increase in IFNgamma release at 0.1 nmol after 48 hrs by ELISA. In kind it is functional, cell-based. A digest of the protocol:
(§3)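 OT-II CD4+ T cells (1×10^5) were cocultured with GM-CSF bone-marrow cells (1×10^4) on wells coated with glycolipid 0.1 nmol/well or isopropanol only, with OVA323–339 peptide at 0, 0.1 or 1 μM. Supernatant was collected after 48 h and IFN-γ and IL-17 measured by ELISA. Representative of two experiments in triplicate (±SD).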

For another experiment, the system named is Th17. Briefly: Immunostimulatory activity in OT-2 TCR transgenic mouse CD4+ Th17 cells co-cultured with C57BL/6 mouse BMDM assessed as increase in ovalbumin-specific IL-17 release at 0.1 nmol after 48 hrs by ELISA. Type of experiment: functional, cell-based. Put shortly:
as §3

Experiment [5] deals with T1, C-type lectin domain family 4 member E (Mus musculus). In words: Agonist activity at mincle in wild type C57BL/6 mouse GM-CSF derived BMDM assessed as increase in TNF release at 0.1 to 1 nmol after 24 hrs by sandwich ELISA. A digest of the protocol:
as §2

Experiment [6] is filed under the species Mus musculus. Briefly: Adjuvant activity in immunized C57BL/6 mouse assessed as increase in splenocyte number at 0.3 umol treated with ovalbumin for 7 days followed by stimulation with OVA for 7 days and restimulation with OVA measured 24 to 48 hrs post OVA challenge. In kind it is functional. Put shortly: as §1
Experiment [7] concerns BMDM. In words: Immunostimulatory activity in mincle-/- C57BL/6 mouse GM-CSF derived BMDM assessed as increase in IL-6 release at […] after 24 hrs by sandwich ELISA method. In kind it is functional, cell-based. Put shortly:
as §2

The source made the active and inactive calls. No cut-off for these calls is given here.

For the molecule `CCCCCCCCCCCCCCCCCCOc1ccc(C(=O)OC[C@H]2O[C@H](O[C@H]3O[C@H](COC(=O)c4ccc(OCCCCCCCCCCCCCCCCCC)cc4O)[C@@H](O)[C@H](O)[C@H]3O)[C@H](O)[C@@H](O)[C@@H]2O)c(O)c1`, the result in the experiment filed under Mus musculus [1], in the experiment with BMDM [4], in the experiment on Th1 and with BMDM [7] was inactive. The result (in experiment [2]; in experiment [3]; in the experiment with Th17; in experiment [5]; in the experiment filed under Mus musculus [6]) was Active.

The values are drawn from ChEMBL document CHEMBL4033780, “Lipidated Brartemicin Analogues Are Potent Th1-Stimulating Vaccine Adjuvants” (J Med Chem, 2018).
